In assay [1] the target is T1, C. glabrata DHFR (CgDHFR) (Candida glabrata, UniProt Q6FPH0).
T1 sequence (Q6FPH0 1-217): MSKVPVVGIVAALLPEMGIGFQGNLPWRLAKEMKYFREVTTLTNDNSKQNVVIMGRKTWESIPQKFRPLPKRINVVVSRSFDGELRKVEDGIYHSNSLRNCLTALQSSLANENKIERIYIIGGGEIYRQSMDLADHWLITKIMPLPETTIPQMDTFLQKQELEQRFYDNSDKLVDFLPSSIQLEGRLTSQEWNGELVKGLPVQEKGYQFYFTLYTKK
As to the kind of experiment: DHFR enzyme inhibition. The format is biochemical.

In assay [2] the test system is C. albicans (strain SC5314). As to the kind of experiment: Antifungal activity. The format is cell-based. Summed up:
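SC5314 from −80 °C glycerol stock streaked on YM agar (37 °C, 48 h); colonies cultured in glucose–salt–biotin medium, pH 7.1, at 25 °C for 18 h (also printed as 30 °C, 24–36 h). Diluted to 1 × 10^5–1 × 10^6 cells/mL in GSB over test compound in DMSO (1 μL per 100 μL). Alamar Blue added after 24 h; MIC from absorbance-maximum shift 570→600 nm. Amphotericin B, itraconazole controls.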

The term IC50 denotes the point on the concentration scale where inhibition reaches its midpoint. Low values mean inhibition by little substance, high ones a need for much substance. Regarding `CCc1nc(N)nc(N)c1C#CC(C)c1cc(OC)cc(-c2ccncc2)c1` (stereo not drawn) [Compound 1], in assay [1], the IC50 is 89 nM. As to `CCc1nc(N)nc(N)c1C#CC(C)c1ccc(-c2ccc(C)cc2)nc1` (stereo not drawn) [Compound 47, 6-Ethyl-5-[3-(6-p-tolyl-pyridin-3-yl)-but-1-ynyl]-pyrimidine-2,4-diamine], the “MIC C. albicans in the presence of 0.01% Triton X-100” value in assay [2] was “not significantly changed”.

Take `COc1ccc(-c2ccccc2)cc1C(C)C#Cc1c(C)nc(N)nc1N` (stereo not drawn) [Compound 2]: in assay [2], the “MIC C. albicans in the presence of 0.01% Triton X-100” value was “do inhibit the growth of C. albicans”.

Values taken from paper PMC3983340 (Journal of Medicinal Chemistry, 2014).
